According to ChEMBL document CHEMBL1124779, “Synthesis and antitumor activity of 1-[[(dialkylamino)alkyl]amino]-4-methyl-5H-pyrido[4,3-b]benzo[e]- and -benzo[g])indoles. A new class of antineoplastic agents” (1990):
Converted amounts (≈) assume the structure as drawn.

Columns and labels:
[1] = test system: L1210; assay: Cytotoxicity in the multiple tumor disk diffusion soft agar assay at the dose of 15 ug/disk against leukemia L1210; format: functional, Mus musculus
In short: (§1)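 Soft agar disk diffusion: bottom layer 0.8% noble agar, top layer 0.47% noble agar, both in 1:1 CMRL-Fischer medium with 11% horse serum. Top layer seeded with 5×10^3 L1210 cells or 10^6 solid tumor cells (C38, PO3). Drug applied on a dried 6-mm filter-paper disk. Incubation 7-11 days. Inhibition zone measured by inverted microscope, in units (1 unit = 30 μm).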

[2] = test system: P388; assay: In vivo T/C (survival time treated/survival time control x 100) was determined against P388 leukemia cells at 10 mg/Kg; format: functional, Mus musculus
In short: (§2)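 B6D2 F1 mice, at least five per group, were inoculated ip on day 0 with 10^6 viable P388 cells (25 mL/kg). Compounds were dissolved in distilled water and given ip (25 mL/kg) daily on days 1–4. Mortality was checked daily, with necropsy of dead animals. T/C×100 was median survival, treated versus control. Survivors beyond 50 days counted as cured and were excluded from the median.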

[3] = test system: P388; assay: In vitro cytotoxicity was determined against P388 leukemia cells; format: functional; details: Mus musculus, read-out: ID50 (the source's name)
In short: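 P388 cells in exponential growth, RPMI 1640 with 2 mM glutamine, 10 μM 2-mercaptoethanol and 10% FCS, 5% CO2, 37 °C. Cells at 10^5 cells/mL. Drugs in distilled water added on day 0. Cells counted by Coulter counter after 96 h. ID50 (μg/mL, 50% inhibition of proliferation) estimated by regression of concentration/response data.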

[4] = Tested for cytotoxicity in the multiple tumor disk diffusion soft agar assay at the dose of 15 ug/disk against solid tumor C38; U = 32 uM; format: functional, Mus musculus; in short: as §1
[5] = Tested for cytotoxicity in the multiple tumor disk diffusion soft agar assay at the dose of 15 ug/disk against solid tumor PO3; U = […]; format: functional, Mus musculus; in short: as §1
[6] = test system: L1210; assay: Tested for cytotoxicity in the multiple tumor disk diffusion soft agar assay at the dose of 15 ug/disk against leukemia L1210; range is 500-580; format: functional, Mus musculus; in short: as §1
[7] = test system: L1210; assay: Tested for cytotoxicity in the multiple tumor disk diffusion soft agar assay at the dose of 15 ug/disk against leukemia L1210; U = 32 uM; format: functional, Mus musculus; in short: as §1
[8] = test system: L1210; assay: Tested for cytotoxicity in the multiple tumor disk diffusion soft agar assay at the dose of 15 ug/disk against leukemia L1210; range is 290-350; format: functional, Mus musculus; in short: as §1
[9] = test system: P388; assay: In vivo T/C (survival time treated/survival time control x 100) was determined against P388 leukemia cells at 40 mg/Kg; format: functional, Mus musculus; in short: as §2
[10] = test system: L1210; assay: Tested for cytotoxicity in the multiple tumor disk diffusion soft agar assay at the dose of 15 ug/disk against leukemia L1210; range is 450-500; format: functional, Mus musculus; in short: as §1
[11] = Cytotoxicity in the multiple tumor disk diffusion soft agar assay at the dose of 15 ug/disk against solid tumor C38.; format: functional, Mus musculus; in short: as §1
[12] = Cytotoxicity in the multiple tumor disk diffusion soft agar assay at the dose of 15 ug/disk against solid tumor PO3; format: functional, Mus musculus; in short: as §1
[13] = test system: L1210; assay: Tested for cytotoxicity in the multiple tumor disk diffusion soft agar assay at the dose of 15 ug/disk against leukemia L1210; format: functional, Mus musculus; in short: as §1
[14] = Tested for cytotoxicity in the multiple tumor disk diffusion soft agar assay at the dose of 15 ug/disk against solid tumor PO3; range is 430-480; format: functional, Mus musculus
[15] = test system: L1210; assay: Tested for cytotoxicity in the multiple tumor disk diffusion soft agar assay at the dose of 15 ug/disk against leukemia L1210; range is 420-525; format: functional, Mus musculus; in short: as §1
[16] = Tested for the change in body weight between day1 and 7 for murine solid tumor model B16 early stage that is subcutaneously implanted by the intravenous treatment at the dose of 5 mg/kg in 1-4 schedule; format: functional, Mus musculus
In short: (§3)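 sc implant of 1 mm³ tumor fragment. MA 16/C in C3H mice, B16 in C57BL/6 mice, C26 in CD2F1 mice; 10 per group. iv dosing on days 1-4 at 10 mL/kg. Mice weighed daily. Killed day 14 (C26) or day 15 (MA 16/C, B16) and tumors weighed. T/C×100 from median tumor weight, treated vs control. Body weight change taken from day 1 to 7.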

[17] = Tested for medium tumor weight of treated /control animals x 100 (% T/C) for murine solid tumor model B16 early stage that is subcutaneously implanted by the intravenous treatment at the dose of 5 mg/kg in 1-4 schedule; format: functional, Mus musculus; in short: as §3
[18] = test system: Mus musculus; assay: Tested for medium tumor weight of treated /control animals x 100 (% T/C) for murine solid tumor model C26 early stage that is subcutaneously implanted by the intravenous treatment at the dose of 10 mg/kg in 1-4 schedule; format: functional; in short: as §3
[19] = test system: Mus musculus; assay: Tested for the change in body weight between day1 and 7 for murine solid tumor model C26 early stage that is subcutaneously implanted by the intravenous treatment at the dose of 10 mg/kg in 1-4 schedule; format: functional; in short: as §3
[20] = test system: Mus musculus; assay: Tested for the change in body weight between day1 and 7 for murine solid tumor model MA 16/C early stage that is subcutaneously implanted by the intravenous treatment at the dose of 5 mg/kg in 1-4 schedule; format: functional
In short: (§4)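 Mice given sc 1 mm³ tumor fragment: C26 in CD2F1 mice, MA 16/C in C3H mice (tumors passaged in strain of origin), 10 per group. Drug given iv days 1–4 at 10 mL/kg. Animals weighed daily and watched for toxicity. Body-weight change taken from day 1 to day 7. Killed day 14 (C26) or 15 (MA 16/C).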

[21] = test system: Mus musculus; assay: Tested for medium tumor weight of treated /control animals x 100 (% T/C) for murine solid tumor model MA 16/C early stage that is subcutaneously implanted by the intravenous treatment at the dose of 5 mg/kg in 1-4 schedule; format: functional; in short: as §3
[22] = test system: Mus musculus; assay: In vivo total number of survivors was determined against L1210 Leukemia cells out of 8 mouse at 50 day; format: functional, Leukemia cell
In short: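 B6D2 F1 mice, at least five per group, were inoculated ip on day 0 with 10^5 viable L1210 cells (25 mL/kg). Compounds were dissolved in distilled water and given ip (25 mL/kg) on days 1–4. Deaths were checked daily, with necropsy to separate tumor from toxic death. T/C×100 was median survival of treated over controls. Mice surviving over 50 days counted as cured and were excluded from the median.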

[23] = test system: Mus musculus; assay: Tested for medium tumor weight of treated /control animals x 100 (% T/C) for murine solid tumor model 3LL advanced stage that is subcutaneously implanted by the intravenous treatment at the dose of 2.5 mg/kg in 1-4 schedule; format: functional
[24] = test system: Mus musculus; assay: Tested for medium tumor weight of treated /control animals x 100 (% T/C) for murine solid tumor model B16 early stage that is subcutaneously implanted by the intravenous treatment at the dose of 1.25 mg/kg in 1-4 schedule; format: functional; in short: as §3
[25] = test system: Mus musculus; assay: Tested for the change in body weight between day1 and 7 for murine solid tumor model B16 early stage that is subcutaneously implanted by the intravenous treatment at the dose of 1.25 mg/kg in 1-4 schedule; format: functional; in short: as §3
[26] = test system: Mus musculus; assay: Tested for medium tumor weight of treated /control animals x 100 (% T/C) for murine solid tumor model C26 early stage that is subcutaneously implanted by the intravenous treatment at the dose of 2.5 mg/kg in 1-4 schedule; format: functional; in short: as §3
[27] = test system: Mus musculus; assay: Tested for the change in body weight between day1 and 7 for murine solid tumor model C26 early stage that is subcutaneously implanted by the intravenous treatment at the dose of 2.5 mg/kg in 1-4 schedule; format: functional; in short: as §4
[28] = test system: Mus musculus; assay: Tested for medium tumor weight of treated /control animals x 100 (% T/C) for murine solid tumor model MA 16/C early stage that is subcutaneously implanted by the intravenous treatment at the dose of 2.5 mg/kg in 1-4 schedule; format: functional; in short: as §3
[29] = test system: Mus musculus; assay: Tested for the change in body weight between day1 and 7 for murine solid tumor model MA 16/C early stage that is subcutaneously implanted by the intravenous treatment at the dose of 2.5 mg/kg in 1-4 schedule; format: functional; in short: as §4
[30] = test system: Mus musculus; assay: Tested for the change in body weight between day1 and 7 for murine solid tumor model 3LL early stage that is intramuscularly implanted by the intravenous treatment at the dose of 2.5 mg/kg in 1-4 schedule
[31] = test system: Mus musculus; assay: Tested for the change in body weight between day1 and 14 for murine solid tumor model 3LL advanced stage that is intramuscularly implanted by the intravenous treatment at the dose of 2.5 mg/kg in 7-10 schedule
[32] = test system: Mus musculus; assay: Tested for mean number of metastases in treated/control animals x 100 (% T/C) for murine solid tumor model 3LL early stage that is intramuscularly implanted by the intravenous treatment at the dose of 2.5 mg/kg in 1-4 schedule

## Cc1cnc(NCCCN(C)C)c2c3ccc4ccccc4c3n(C)c12
[1]
  Cytotoxicity: 450 U
[2]
  T/C x100: 119
[3]
  IC50: 0.375 µg/mL (≈ 1.08 µM)
[4]
  Cytotoxicity: 480 U
[5]
  Cytotoxicity: 325 U
[6]
  Cytotoxicity: 500 U

## COc1cccc2c1ccc1c3c(NCCCN(C)C)ncc(C)c3n(C)c21
[7]
  Cytotoxicity: 375 U
[8]
  Cytotoxicity: 290 U
[9]
  T/C x100: 130
[3]
  IC50: 0.75 µg/mL (≈ 1.99 µM)
[4]
  Cytotoxicity: 675 U
[5]
  Cytotoxicity: 275 U

## CCN(CC)CCCNc1ncc(C)c2c1c1c3ccc(OC)cc3ccc1n2C
[10]
  Cytotoxicity: 450 U
[1]
  Cytotoxicity: 400 U
[9]
  T/C x100: 143
[3]
  IC50: 0.75 µg/mL (≈ 1.85 µM)
[11]
  Cytotoxicity: 325 U
[12]
  Cytotoxicity: 375 U

## CCN(CC)CCCNc1ncc(C)c2c1c1ccc3c(O)cccc3c1n2C
[7]
  Cytotoxicity: 500 U
[13]
  Cytotoxicity: 450 U
[2]
  T/C x100: 160
[3]
  IC50: 0.05 µg/mL (≈ 0.128 µM)
[4]
  Cytotoxicity: 730 U
[14]
  Cytotoxicity: 430 U

## CCN(CC)CCCNc1ncc(C)c2[nH]c3ccc4ccccc4c3c12
[15]
  Cytotoxicity: 420 U
[9]
  T/C x100: 149
[3]
  IC50: 0.18 µg/mL (≈ 0.499 µM)
[11]
  Cytotoxicity: 525 U

## CCN(CC)CCCNc1nccc2c(C)c3[nH]c4ccncc4c3cc12 [PAZELLIPTINE]
[16]
  Change in weight: -0.5 g
[17]
  T/C: 10%
[18]
  T/C: 10%
[19]
  Change in weight: -1.5 g
[20]
  Change in weight: -1.5 g
[21]
  T/C: 45%

## CCN(CC)CCCNc1nccc2c(C)c3[nH]c4ccc(OC)cc4c3c(C)c12 [RETELLIPTINE]
[22]
  Survivors: 3
[23]
  T/C: 40%
[24]
  T/C: 26%
[25]
  Change in weight: 1 g
[26]
  T/C: 0%
[27]
  Change in weight: -2.1 g
[28]
  T/C: 4%
[29]
  Change in weight: -2.2 g
[30]
  Change in weight: -1.4 g
[31]
  Change in weight: 0 g
[32]
  T/C: 0%
